Legend:
HT-29 [1] = experiment: Cytotoxicity against human HT-29 cells after 48 hrs by MTT assay; assay type: functional, cell-based; conditions: HT-29, 48 h
HepG2 [2] = experiment: Cytotoxicity against human HepG2 cells after 48 hrs by MTT assay; assay type: functional, cell-based; conditions: HepG2, 48 h
[3] = Cytotoxicity against human BEAS2B cells after 48 hrs by MTT assay; assay type: cell-based; conditions: BEAS-2B
Procedure, shortened: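 Beas-2B immortalized, non-cancerous bronchial epithelial cells grown in RPMI-1640 or DMEM with 10% FBS, 5% CO2, 37°C. Cells were seeded and allowed to adhere 12 h before compound addition, then exposed for 48 h. DMSO negative and cisplatin positive controls were included. Viability was measured by MTT absorbance at 595 nm, and IC50 was calculated by the Reed–Muench method.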

K562 [4] = experiment: Cytotoxicity against human K562 cells after 48 hrs by MTT assay; assay type: functional, cell-based; conditions: K562, 48 h
A549 [5] = experiment: Cytotoxicity against human A549 cells after 48 hrs by MTT assay; assay type: functional, cell-based; conditions: A549, 48 h
HL-60 = experiment: Cytotoxicity against human HL60 cells after 48 hrs by MTT assay; assay type: functional, cell-based; conditions: HL-60, 48 h
HepG2 [6] = experiment: Selectivity index, ratio of IC50 for human BEAS2B cells to IC50 for human HepG2 cells; assay type: functional
A549 [7] = experiment: Selectivity index, ratio of IC50 for human BEAS2B cells to IC50 for human A549 cells; assay type: functional
K562 [8] = experiment: Selectivity index, ratio of IC50 for human BEAS2B cells to IC50 for human K562 cells; assay type: functional
HT-29 [9] = experiment: Selectivity index, ratio of IC50 for human BEAS2B cells to IC50 for human HT-29 cells; assay type: functional
[10] = Selectivity index, ratio of IC50 for human BEAS2B cells to IC50 for human HL60 cells; assay type: functional

Structure (SMILES) | IC50 (HT-29 [1]) [µM] | IC50 (HepG2 [2]) [µM] | IC50 [3] [µM] | IC50 (K562 [4]) [µM] | IC50 (A549 [5]) [µM] | IC50 (HL-60) [µM] | Ratio IC50 (HepG2 [6]) | Ratio IC50 (A549 [7]) | Ratio IC50 (K562 [8]) | Ratio IC50 (HT-29 [9]) | Ratio IC50 [10]
CCOC(=O)CCn1c(=O)c2cc3c(cc2c2ccccc21)OCO3 | > 10 | > 10 | > 40 | > 10 | > 10 | > 10 |  |  |  |  | 
Cn1c(=O)c2cc3c(cc2c2ccccc21)OCO3 | > 10 | > 10 |  | > 10 | > 10 | > 10 |  |  |  |  | 
c1ccc2c(c1)ncc1cc3c(cc12)OCO3 [TRISPHAERIDINE] | > 10 | > 10 |  | > 10 | > 10 | > 10 |  |  |  |  | 
CC(C)CCn1c(=O)c2cc3c(cc2c2ccccc21)OCO3 | > 10 | > 10 |  | > 10 | > 10 | > 10 |  |  |  |  | 
O=c1c2cc3c(cc2c2ccccc2n1CCc1ccccc1)OCO3 | 2.3 | 1.4 | 7.3 | 0.7 | 13 | 0.81 | 5.2 | 0.56 | 10 | 3.2 | 9
COc1cc2c(c(OC)c1OC)[C@@H](OC)O[C@@H]1CC=C3CCN(C)[C@H]3[C@H]21 | > 10 | > 10 |  | > 10 | > 10 | > 10 |  |  |  |  | 
CO[C@@H]1C=C[C@@]23c4cc5c(cc4C(=O)O[C@H]2CN(C)[C@H]3C1)OCO5 | > 10 | > 10 |  | > 10 | > 10 | > 10 |  |  |  |  | 
CN1Cc2cc3c(cc2-c2ccccc21)OCO3 | > 10 | > 10 |  | > 10 | > 10 | > 10 |  |  |  |  | 
O[C@H]1[C@H]2c3cc4c(cc3CN3CCC(=C[C@@H]1O)[C@H]23)OCO4 [LYCORINE] | 3.2 | 3.7 | 4.9 | 2.3 | 1.9 | 1.6 |  |  |  |  | 
CO[C@H]1C=C[C@@]23c4cc5c(cc4CN(C)[C@@H]2C(=O)N(C)[C@H]3C1)OCO5 (relative stereo) | > 10 | > 10 |  | > 10 | > 10 | > 10 |  |  |  |  | 
CCOC(=O)CCCn1c(=O)c2cc3c(cc2c2ccccc21)OCO3 | > 10 | > 10 | 36 | > 10 | > 10 | > 10 |  |  |  |  | 
CO[C@@H]1C=C[C@@]23c4cc5c(cc4C(O)[N+](C)(C[C@@H]2O)[C@H]3C1)OCO5.[Cl-] (mixture of isomers) | 1.2 | 1.5 | 3.7 | 1 | 1.1 | 0.91 | 2.5 | 3.4 | 3.7 | 3.1 | 4.1
C/C=C/C=C/C(=O)N1C[C@H](C)NC[C@H]1C [NIGRAGILLIN] | > 10 | > 10 |  | > 10 | > 10 | > 10 |  |  |  |  | 
CO[C@@H]1C=C[C@@]23c4cc5c(cc4CO[C@]2(O)CN(C)[C@H]3C1)OCO5 [TAZETTINE] | > 10 | > 10 |  | > 10 | > 10 | > 10 |  |  |  |  | 
CO[C@@H]1C=C[C@@]23c4cc5c(cc4CN(C[C@@H]2O)[C@H]3C1)OCO5 [(+)-HAEMANTHAMINE] | 2.1 | 4.8 |  | 2.5 | 2.5 | 1.4 |  |  |  |  | 

Reference: ChEMBL document CHEMBL2203151, “Cytotoxic alkaloids from the whole plants of Zephyranthes candida” (J Nat Prod, 2012)
